Key:
Mus musculus [1] = assay: Antagonism of apomorphine induced swimming was determined in female swiss -Wbster mice after (po) administration of 20 mg/kg; assay type: functional
Mus musculus [2] = assay: Antagonism of apomorphine induced climbing was determined in female swiss -Webster mice after (ip) administration of 40 mg/kg; assay type: functional
Summary of the method: (§1)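 Female Swiss-Webster mice (about 20 g) were fasted about 24 h, then given test compound or vehicle ip or po (N = 20 per group). Vehicle was 0.5% w/w hydroxypropylmethylcellulose with 0.1% w/w Tween 80 in water. After 30 min, mice received apomorphine HCl 1.25 mg/kg sc. At 13 min, each mouse was watched for 1 min; score was mean of highest and lowest rung of 27. Groups were compared with vehicle by Student's t-test.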

Mus musculus [3] = assay: Antagonism of apomorphine induced swimming was determined in female swiss -Wbster mice after (ip) administration of 10 mg/kg; assay type: functional
Mus musculus [4] = assay: Antagonism of apomorphine induced climbing was determined in female swiss -Webster mice after (ip) administration of 20 mg/kg; assay type: functional; summary of the method: as §1
Mus musculus [5] = assay: Antagonism of apomorphine induced swimming was determined in female swiss -Wbster mice after (po) administration of 40 mg/kg; assay type: functional
[6] = Number of animals showing dyskinesias was determined in haloperidol sensitized 3 cebus monkeys after (po) administration of 10 mg/kg; assay type: functional
Summary of the method: (§2)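 Adult female and male Cebus monkeys sensitized with oral haloperidol 1 mg/kg once per week until dyskinetic reactions occurred. Test drug given orally (2 mL/kg) in 0.5% w/w hydroxypropylmethylcellulose with 0.1% w/w Tween 80 in distilled water, at least 2 weeks between treatments. Two observers watched continuously for 6-7 h, recording reaction type and severity every 30 min. Score is monkeys with dyskinesias/monkeys tested.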

Mus musculus [7] = assay: Antagonism of apomorphine induced climbing was determined in female swiss -Webster mice after (ip) administration of 10 mg/kg; assay type: functional; summary of the method: as §1
Mus musculus [8] = assay: Antagonism of apomorphine induced swimming was determined in female swiss -Webster mice after (ip) administration of 10 mg/kg; assay type: functional
[9] = Number of animals showing dyskinesias was determined in haloperidol sensitized 5 cebus monkeys after (po) administration of 20 mg/kg; 5/5; assay type: functional; summary of the method: as §2
[10] = Number of animals showing dyskinesias was determined in haloperidol sensitized 5 cebus monkeys after (po) administration of 5 mg/kg; assay type: functional; summary of the method: as §2
Mus musculus [11] = assay: Antagonism of apomorphine induced climbing was determined in female swiss -Webster mice after (ip) administration of 5 mg/kg; assay type: functional; summary of the method: as §1
Mus musculus [12] = assay: Antagonism of apomorphine induced swimming was determined in female swiss -Webster mice after (ip) administration of 20 mg/kg; assay type: functional
D(2) dopamine receptor = D(2) dopamine receptor (Rattus norvegicus, UniProt P61169); assay: Inhibition of spiropiperidone binding at dopamine receptor D2 of rat.
Sequence of D(2) dopamine receptor (P61169 whole entry): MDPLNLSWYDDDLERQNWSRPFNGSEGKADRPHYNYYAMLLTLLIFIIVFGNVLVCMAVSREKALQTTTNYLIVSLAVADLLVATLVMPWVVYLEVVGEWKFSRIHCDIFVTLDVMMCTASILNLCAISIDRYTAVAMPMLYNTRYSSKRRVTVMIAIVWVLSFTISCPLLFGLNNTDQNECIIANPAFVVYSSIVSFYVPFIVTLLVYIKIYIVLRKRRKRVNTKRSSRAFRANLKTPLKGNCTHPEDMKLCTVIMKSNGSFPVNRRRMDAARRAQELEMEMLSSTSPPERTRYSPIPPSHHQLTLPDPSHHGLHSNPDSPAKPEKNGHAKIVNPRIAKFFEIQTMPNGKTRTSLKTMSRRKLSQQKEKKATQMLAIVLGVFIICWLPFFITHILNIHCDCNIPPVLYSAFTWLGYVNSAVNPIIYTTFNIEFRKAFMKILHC

Mus musculus [13] = assay: Antagonism of apomorphine induced swimming was determined in female swiss -Webster mice after (ip) administration of 40 mg/kg; assay type: functional
Mus musculus [14] = assay: Antagonism of apomorphine induced swimming was determined in female swiss -Webster mice after (ip) administration of 5 mg/kg; assay type: functional
Mus musculus [15] = assay: Antagonism of apomorphine induced climbing was determined in female swiss -Wbster mice after (po) administration of 80 mg/kg; assay type: functional; summary of the method: as §1
[16] = Number of animals showing dyskinesias was determined in haloperidol sensitized 9 cebus monkeys after (po) administration of 80 mg/kg; assay type: functional; summary of the method: as §2
Mus musculus [17] = assay: Antagonism of apomorphine induced climbing was determined in female swiss -Wbster mice after (ip) administration of 80 mg/kg; assay type: functional; summary of the method: as §1
Mus musculus [18] = assay: Antagonism of apomorphine induced climbing was determined in female swiss -Wbster mice after (po) administration of 20 mg/kg; assay type: functional; summary of the method: as §1
Mus musculus [19] = assay: Antagonism of apomorphine induced climbing was determined in female swiss -Wbster mice after (ip) administration of 20 mg/kg; assay type: functional; summary of the method: as §1
Mus musculus [20] = assay: Antagonism of apomorphine induced climbing was determined in female swiss -Wbster mice after (ip) administration of 40 mg/kg; assay type: functional; summary of the method: as §1
Mus musculus [21] = assay: Antagonism of apomorphine induced climbing was determined in female swiss -Wbster mice after (po) administration of 40 mg/kg; assay type: functional; summary of the method: as §1
Mus musculus [22] = assay: Antagonism of apomorphine induced swimming was determined in female swiss -Wbster mice after (po) administration of 80 mg/kg; assay type: functional
[23] = target: D(2) dopamine receptor (Rattus norvegicus) (UniProt P61169); assay: Binding affinity at dopamine receptor D2 from rat by spiropiperidone displacement.
Sequence of D(2) dopamine receptor (Rattus norvegicus) (P61169 whole entry): as above
Summary of the method: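 D2 receptor binding was read as % displacement of spiropiperidone, with test compound at 1000 nM unless stated otherwise. IC50 values used at least five concentrations per compound in triplicate. Each value is the mean of two replicate experiments differing by 5% or less.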

[24] = Number of animals showing dyskinesias was determined in haloperidol sensitized 2 cebus monkeys after (po) administration of 10 mg/kg; assay type: functional; summary of the method: as §2
Mus musculus [25] = assay: Antagonism of apomorphine induced climbing was determined in female swiss -Webster mice after (ip) administration of 2.5 mg/kg; assay type: functional; summary of the method: as §1
[26] = Number of animals showing dyskinesias was determined in haloperidol sensitized 2 cebus monkeys after (po) administration of 20 mg/kg; assay type: functional; summary of the method: as §2
Mus musculus [27] = assay: Antagonism of apomorphine induced swimming was determined in female swiss -Webster mice after (ip) administration of 2.5 mg/kg; assay type: functional
[28] = Number of animals showing dyskinesias was determined in haloperidol sensitized 3 cebus monkeys after (po) administration of 20 mg/kg; assay type: functional; summary of the method: as §2
[29] = Number of animals showing dyskinesias was determined in haloperidol sensitized 13 cebus monkeys after (po) administration of 10 mg/kg; assay type: functional
Summary of the method: (§3)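 Adult male and female Cebus monkeys sensitized with haloperidol 1 mg/kg po weekly until dyskinetic reactions appeared. Drug given orally (2 mL/kg) in 0.5% w/w hydroxypropylmethylcellulose with 0.1% w/w Tween 80, at least 2 weeks between treatments. Two observers watched continuously for 6–7 h, logging reaction type and severity every 30 min. Score is the number of monkeys with dyskinesias over the number tested.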

Mus musculus [30] = assay: Antagonism of apomorphine induced climbing was determined in female swiss -Webster mice after (ip) administration of 80 mg/kg; assay type: functional; summary of the method: as §1
[31] = Number of animals showing dyskinesias was determined in haloperidol sensitized 13 cebus monkeys after (po) administration of 20 mg/kg; assay type: functional; summary of the method: as §3
[32] = Number of animals showing dyskinesias was determined in haloperidol sensitized 11 cebus monkeys after (po) administration of 40 mg/kg; assay type: functional; summary of the method: as §3
Mus musculus [33] = assay: Antagonism of apomorphine induced swimming was determined in female swiss -Webster mice after (po) administration of 10 mg/kg; assay type: functional
Summary of the method: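 Female Swiss-Webster mice (~20 g), food-deprived ~24 h, N = 20 per group; oral dosing in 0.5% w/w hydroxypropylmethylcellulose with 0.1% w/w Tween 80 in water. Apomorphine given; mice placed in a circular tank (5.5 cm water, room temperature) with marks 180° apart. Each 180° swim counted, observed via overhead mirrors; group score derived from swim counts.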

Q: With `OCCN1CCN(C2=Nc3ccccc3Sc3ccccc32)CC1` as the molecule, how does the Activity (Mus musculus [1]) read?
A: 18

Q: What about the Activity (Mus musculus [2]) of the same molecule?
A: 1

Q: What about the Activity (Mus musculus [3]) of the same molecule?
A: 3

Q: What about the Activity (Mus musculus [4]) of the same molecule?
A: 6

Q: And the Activity (Mus musculus [5])?
A: 28

Q: And the No of monkeys [6]?
A: 2

Q: What about the Activity (Mus musculus [7]) of the same molecule?
A: 24

Q: Which Activity (Mus musculus [8]) does the source give for `COCC(CCN1CCN(C2=Nc3ccccc3Sc3ccccc32)CC1)OC` (centres undefined) here?
A: 8

Q: What about the No of monkeys [9] of the same molecule?
A: 5

Q: What about the No of monkeys [10] of the same molecule?
A: 0

Q: What about the Activity (Mus musculus [11]) of the same molecule?
A: 21

Q: And the Activity (Mus musculus [2])?
A: 0

Q: And the Activity (Mus musculus [12])?
A: 20

Q: And the IC50 (D(2) dopamine receptor)?
A: 293 nM

Q: What about the Activity (Mus musculus [13]) of the same molecule?
A: 32

Q: What about the Activity (Mus musculus [14]) of the same molecule?
A: 2

Q: And the Activity (Mus musculus [4])?
A: 0

Q: What about the Activity (Mus musculus [7]) of the same molecule?
A: 5

Q: Which Activity (Mus musculus [1]) does the source give for `OCCOCCN1CCN(C2=Nc3ccccc3Cc3ccccc32)CC1` here?
A: 1

Q: And the Activity (Mus musculus [15])?
A: 10

Q: And the No of monkeys [16]?
A: 0

Q: And the Activity (Mus musculus [17])?
A: 2

Q: What about the Activity (Mus musculus [18]) of the same molecule?
A: 24

Q: What about the Activity (Mus musculus [19]) of the same molecule?
A: 21

Q: What about the Activity (Mus musculus [20]) of the same molecule?
A: 17

Q: What about the Activity (Mus musculus [5]) of the same molecule?
A: 1

Q: What about the Activity (Mus musculus [21]) of the same molecule?
A: 17

Q: What about the Activity (Mus musculus [22]) of the same molecule?
A: 3

Q: And the % displacement of spiropiperidone [23]?
A: 22%

Q: For `COCC(CN1CCN(C2=Nc3ccccc3Sc3ccccc32)CC1)OC` (centres undefined), which Activity (Mus musculus [8]) is on record?
A: 17

Q: And the Activity (Mus musculus [11])?
A: 5

Q: What about the No of monkeys [24] of the same molecule?
A: 1

Q: What about the Activity (Mus musculus [2]) of the same molecule?
A: 0

Q: What about the Activity (Mus musculus [25]) of the same molecule?
A: 18

Q: What about the Activity (Mus musculus [12]) of the same molecule?
A: 28

Q: And the IC50 (D(2) dopamine receptor)?
A: 795 nM

Q: And the No of monkeys [26]?
A: 1

Q: What about the Activity (Mus musculus [13]) of the same molecule?
A: 33

Q: What about the Activity (Mus musculus [14]) of the same molecule?
A: 9

Q: And the Activity (Mus musculus [4])?
A: 2

Q: What about the Activity (Mus musculus [27]) of the same molecule?
A: 5

Q: What about the Activity (Mus musculus [7]) of the same molecule?
A: 1

Q: What does the source list for `OCCOCCN1CCN(C2=Nc3cc(Cl)ccc3Oc3ccccc32)CC1`?
A: Activity (Mus musculus [1]): 2; Activity (Mus musculus [19]): 17; Activity (Mus musculus [20]): 0; Activity (Mus musculus [5]): 4; No of monkeys [28]: 2; % displacement of spiropiperidone [23]: 54%

Q: Which results are given for `CN1CCN(C2=Nc3cc(Cl)ccc3Nc3ccccc32)CC1` [CLOZAPINE]?
A: Activity (Mus musculus [1]): 3; No of monkeys [29]: 0; Activity (Mus musculus [30]): >0; Activity (Mus musculus [2]): >5; No of monkeys [31]: 0; No of monkeys [32]: 0; Activity (Mus musculus [4]): 19; Activity (Mus musculus [5]): >13; Activity (Mus musculus [22]): >15; Activity (Mus musculus [33]): 4; Activity (Mus musculus [7]): 23
